Data on 25 compounds can be found in ChEMBL document CHEMBL1137912, “Novel isoxazole carboxamides as growth hormone secretagogue receptor (GHS-R) antagonists” (Bioorg Med Chem Lett, 2004).

The target of experiment [1] is T1, Growth hormone secretagogue receptor type 1 (Homo sapiens, UniProt Q92847). The experiment in a line: Ability to inhibit ghrelin induced increase in intracellular [Ca2+] in CHO-K cells was determined by FLIPR assay. The experiment is classed as functional, cell-based. In short, it runs like this: (§1)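 Antagonist mode in CHO-K cells stably expressing human GHS-R, grown to confluency overnight. Cells were loaded with Fluo-4 AM plus probenecid in DPBS for 1–3h in the dark at room temperature, then washed. Compound was added in 0.1% BSA/4% DMSO DPBS and read for 3min. Ghrelin was then added and read a further 3min at ex 488/em 520nm. IC50 from sigmoidal fit.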
T1 sequence (Q92847 whole entry): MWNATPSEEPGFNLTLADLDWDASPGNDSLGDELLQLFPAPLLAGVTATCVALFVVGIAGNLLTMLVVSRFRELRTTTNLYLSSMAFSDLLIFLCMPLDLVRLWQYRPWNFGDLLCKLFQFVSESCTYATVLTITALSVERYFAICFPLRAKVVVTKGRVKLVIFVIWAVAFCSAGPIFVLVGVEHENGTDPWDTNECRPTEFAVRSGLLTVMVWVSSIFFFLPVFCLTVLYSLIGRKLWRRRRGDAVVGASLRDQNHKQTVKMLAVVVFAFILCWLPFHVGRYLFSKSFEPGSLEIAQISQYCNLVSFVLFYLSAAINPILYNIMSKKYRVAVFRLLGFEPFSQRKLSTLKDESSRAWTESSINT

For experiment [2], the target named is T1, Growth hormone secretagogue receptor type 1. The experiment in a line: Ability to displace [125I]ghrelin from cloned human GHS-R expressed in CHO-K cells was determined (Kd of ghrelin is 0.4 nM). The experiment is classed as cell-based.
Experiment [3] has the same target. The experiment in a line: Ability to inhibit ghrelin induced increase in intracellular [Ca2+] in CHO-K cells. The experiment is classed as functional, cell-based. The method in brief: as §1
Experiment [4] shares this target. The experiment in a line: Binding affinity to displace [125I]ghrelin from cloned human GHS-R expressed in CHO-K cells was determined (Kd of ghrelin is 0.4 nM). The experiment is classed as cell-based.
The target in experiment [5] is Growth hormone secretagogue receptor type 1 (Mus musculus, UniProt Q99P50). The experiment in a line: Inhibitory concentration against mouse Growth hormone secretagogue receptor.
Chain of Growth hormone secretagogue receptor type 1 (Mus musculus, UniProt Q99P50) (Q99P50 whole entry): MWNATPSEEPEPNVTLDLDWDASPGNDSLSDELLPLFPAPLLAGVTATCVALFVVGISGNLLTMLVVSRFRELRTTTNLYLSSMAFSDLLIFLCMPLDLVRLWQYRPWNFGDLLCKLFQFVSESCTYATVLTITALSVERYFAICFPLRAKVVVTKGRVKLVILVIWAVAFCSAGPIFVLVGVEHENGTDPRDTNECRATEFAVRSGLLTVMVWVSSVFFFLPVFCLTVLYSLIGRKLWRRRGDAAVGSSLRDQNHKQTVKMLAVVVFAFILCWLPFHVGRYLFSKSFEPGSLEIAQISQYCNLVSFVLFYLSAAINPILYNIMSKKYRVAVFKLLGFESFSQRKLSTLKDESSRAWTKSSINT
Experiment [6] addresses Growth hormone secretagogue receptor type 1 (Rattus norvegicus, UniProt O08725). The experiment in a line: Inhibitory concentration against rat Growth hormone secretagogue receptor.

Chain of Growth hormone secretagogue receptor type 1 (Rattus norvegicus, UniProt O08725) (O08725 whole entry): as the sequence (Q99P50 whole entry) above, with S30P, S249A counted along it

Turning to `CCN(CC)c1ccc(NC(=O)c2c(-c3c(Cl)cccc3Cl)noc2CCC2CCOCC2)cc1`, the IC50 in experiment [1] came to 146 nM; in experiment [2], 29 nM.
As for `CCN(CC)[C@H]1CC[C@H](NC(=O)c2c(-c3c(Cl)cccc3Cl)noc2CCC2OCCCO2)CC1`, the results for the IC50 in experiment [2] and in experiment [3] were 87 nM and 3 nM, respectively.
For `CCN(CC)c1ccc(NC(=O)c2c(-c3c(Cl)cccc3Cl)noc2CCN2CCCC2=O)cc1`, the IC50 in experiment [1] and in experiment [2] was 18 nM throughout.
Turning to `CCc1onc(-c2c(Cl)cccc2Cl)c1C(=O)Nc1ccc(N(CC)CC)cc1`, the 50% inhibitory concentration (IC50) in experiment [1] is 319 nM; in experiment [2], 147 nM.
As to `CCN(CC)c1ccc(NC(=O)c2c(-c3c(Cl)cccc3Cl)noc2CCC2OCCCO2)cc1`, the values for the IC50 in experiment [1] and in experiment [2] were 19 nM and 6 nM, respectively.
The matching figures for `CCN(CC)c1ccc(NC(=O)c2c(-c3c(Cl)cccc3Cl)noc2CCN2C(=O)CCC2(C)C)cc1`: 15 nM and 39 nM.
As to `CCN(CC)[C@H]1CC[C@H](NC(=O)c2c(-c3c(Cl)cccc3Cl)noc2CCC2CCCO2)CC1` (some centres not stated), the IC50 in experiment [1] was determined as 103 nM; in experiment [2] it was 194 nM.
The corresponding values for `CCN(CC)c1ccc(NC(=O)c2c(-c3c(Cl)cccc3Cl)noc2CCOC)cc1` are 115 nM and 110 nM.
The matching figures for `CCN(CC)c1ccc(NC(=O)c2c(-c3c(Cl)cccc3Cl)noc2CCN2CCN(C)C2=O)cc1`: 10 nM and 21 nM.
With `CCN(CC)c1ccc(NC(=O)c2c(-c3c(Cl)cccc3Cl)noc2CN2CCCC2=O)cc1`, the IC50 in experiment [1] is 98 nM; in experiment [2], 122 nM.
For the compound `CCN(CC)c1ccc(NC(=O)c2c(-c3c(Cl)cccc3Cl)noc2CCC2CCCCO2)cc1` (configuration not stated), the values for the IC50 in experiment [1] and in experiment [2] were 102 nM and 39 nM, respectively.
Consider `CCN(CC)c1ccc(NC(=O)c2c(-c3c(Cl)cccc3Cl)noc2CCc2ccccc2OC)cc1`, for which the IC50 in experiment [1] is 714 nM; in experiment [2], 389 nM.
Turning to `CCN(CC)c1ccc(NC(=O)c2c(-c3c(Cl)cccc3Cl)noc2CCN2CCCCC2=O)cc1`, the IC50 in experiment [1] is 8 nM; in experiment [2], 9 nM.
As to `CCN(CC)[C@H]1CC[C@H](NC(=O)c2c(-c3c(Cl)cccc3Cl)noc2C)CC1`, the IC50 in experiment [1] worked out at 57 nM; in experiment [2], 53 nM.
With `CCN(CC)c1ccc(NC(=O)c2c(-c3c(Cl)cccc3Cl)noc2C)cc1`, the IC50 was 180 nM in experiment [1] and 130 nM in experiment [4].
As to `CCN(CC)c1ccc(NC(=O)c2c(-c3c(Cl)cccc3Cl)noc2CCC2CCCO2)cc1` (configuration not stated), the IC50 in experiment [1] and in experiment [2] was 57 nM each time.
Take `CCN(CC)[C@H]1CC[C@H](NC(=O)c2c(-c3c(Cl)cccc3Cl)noc2CCc2ccc3c(c2)OCO3)CC1`: the IC50 is 54 nM in experiment [1], 7 nM in experiment [5], 32 nM in experiment [2] and 12 nM in experiment [6].
With `CCN(CC)c1ccc(NC(=O)c2c(-c3c(Cl)cccc3Cl)noc2C(C)C)cc1`, the IC50 in experiment [1] is 861 nM; in experiment [2], 150 nM.
The matching figures for `CCCc1onc(-c2c(Cl)cccc2Cl)c1C(=O)Nc1ccc(N(CC)CC)cc1`: 492 nM and 131 nM.
The matching figures for `CCN(CC)c1ccc(NC(=O)c2c(-c3c(Cl)cccc3Cl)noc2CCCO)cc1`: 308 nM and 132 nM.
The corresponding values for `CCN(CC)c1ccc(NC(=O)c2c(-c3c(Cl)cccc3Cl)noc2CCC2OCCO2)cc1` are 56 nM and 25 nM.
In the case of `CCN(CC)c1ccc(NC(=O)c2c(-c3c(Cl)cccc3Cl)noc2CCc2cccc3c2OCO3)cc1`, the IC50 is 564 nM in experiment [1] and 162 nM in experiment [2].
For the compound `CCN(CC)c1ccc(NC(=O)c2c(-c3c(Cl)cccc3Cl)noc2CCN(C)C(C)=O)cc1`, the results for the IC50 in experiment [1] and in experiment [2] were 19 nM and 34 nM, respectively.
Regarding `CCN(CC)c1ccc(NC(=O)c2c(-c3c(Cl)cccc3Cl)noc2CCc2ccc3c(c2)OCO3)cc1`, the half-maximal inhibitory concentration (IC50) in experiment [1] was 93 nM; in experiment [2], 47 nM.
The matching figures for `CCN(CC)[C@H]1CC[C@H](NC(=O)c2c(-c3c(Cl)cccc3Cl)noc2CCN2CCCCC2=O)CC1`: 190 nM and 139 nM.

One may read the IC50 as the point on the concentration scale where inhibition reaches its midpoint. Lower therefore signals greater potency.
